Experimental data collected from several papers.
Target: Tyrosine-protein kinase Fgr (FGR, Homo sapiens, UniProt P09769)

The remaining binding of `Cc1noc([C@H]2C[C@@H](c3ccc(C(F)(F)F)cc3)CN(C(=O)N3CCS(=O)(=O)C3)C2)n1` is reported as 100% (cell-free assay; competition with immobilised ligand; 1 µM).
For `CN(C)c1nccc(-c2cnc3ncccn23)n1`, the remaining binding was 100% (binding; 1 µM).
For `COc1cnc(Nc2cccc(S(N)(=O)=O)c2)nc1N1CCN(c2ccccc2)CC1`, the remaining binding was 95% (binding; competition with immobilised ligand; 1 µM).
For `N[C@@H]1CCN(c2nccc(-c3cnn4ncccc34)n2)C1`, the remaining binding was 100% (binding; 1 µM).
For `CCN1CCN(Cc2ccc(C(=O)Nc3ccc(C)c(Oc4ccc5c(c4)CC(=O)N5)c3)cc2C(F)(F)F)CC1`, the remaining binding was 68% (binding; competition with immobilised ligand; 1 µM).
With `O=C(NCCCN1CCOCC1)c1ccc(Nc2nccc(-c3cc4ccccc4s3)n2)cc1` the remaining binding was 79% (cell-free assay; competition with immobilised ligand; 1 µM).
The remaining binding of `COc1ccnn2ncc(-c3ccnc(N(C)C)n3)c12` is reported as 76% (binding; 1 µM).
`CN(C)CC#Cc1ccc(OCCCc2sc(N3CCc4cccc(C(=O)Nc5nc6ccccc6s5)c4C3)nc2C(=O)O)c(F)c1` has a remaining binding of 100% (cell-free assay; competition with immobilised ligand; 1 µM).
The remaining binding of `O=C(NCCCN1CCOCC1)c1ccc(Nc2ncc(Cl)c(-c3ccc(Cl)s3)n2)cc1` is reported as 91% (cell-free assay; competition with immobilised ligand; 1 µM).
`FC(F)(F)Oc1cccc(-c2cnc3ccc(-c4ccncc4)nn23)c1` has a remaining binding of 69% (cell-free assay; competition with immobilised ligand; 5 µM).
With `c1cncc(-c2cccc(Nc3nccc(NC4CCCCC4)n3)c2)c1` the remaining binding was 14% (binding; competition with immobilised ligand; 10 µM).
For `Cc1nccc(COC(=O)N2C[C@@H]3[C@@H](CNC(=O)c4ccc5[nH]nnc5c4)[C@@H]3C2)n1`, the remaining binding was 100% (cell-free assay; competition with immobilised ligand; 1 µM).
The remaining binding of `O=C(c1ccc(Nc2ncc(Cl)c(-c3ccc(Cl)s3)n2)cc1)N1CCC(N2CCCC2)CC1` is reported as 96% (cell-free assay; competition with immobilised ligand; 1 µM).
`O=C(Nc1c[nH]nc1C(=O)NC1CCNCC1)c1cc(F)cc(F)c1` has a remaining binding of 100% (binding; competition with immobilised ligand; 1 µM).
`CC1CCCN1c1nccc(-c2cnn3ncccc23)n1` (stereo not drawn) gave a remaining binding of 98% (binding; 1 µM).
For `C[C@@H]1CN(c2cc(-c3nn(C)c4ccc(OC5(C)CC5)cc34)ncn2)C[C@H](C)O1`, the remaining binding was 90% (cell-free assay; competition with immobilised ligand; 1 µM).
The remaining binding of `C[C@@H](c1ccc(-n2cnc3c(N)ncnc32)cc1)N1CCc2nn(C)c(Cc3ccccc3)c2C1=O` is reported as 81% (binding; competition with immobilised ligand; 0.1 µM).
`C[C@@H]1CCN(c2nccc(-c3cnn4ncccc34)n2)C1` has a remaining binding of 100% (binding; 1 µM).
With `COCCOc1nc(-c2ccc(Cl)nc2)nc2c1CN(C(=O)c1ncn3ccccc13)CC2` the remaining binding was 100% (cell-free assay; competition with immobilised ligand; 0.1 µM).
`CN(CCCC(F)(F)F)c1nccc(-c2cnn3ncccc23)n1` gave a remaining binding of 85% (binding; 1 µM).
The remaining binding of `CN([C@@H]1CCc2c(CC(=O)O)c3ccccc3n2C1)S(=O)(=O)c1ccc(F)cc1` is reported as 93% (cell-free assay; competition with immobilised ligand; 1 µM).
